Columns and labels:
Acylcarnitine hydrolase = molecular target: T1, Acylcarnitine hydrolase (Mus musculus, UniProt Q91WG0); assay: Inhibition of carboxylesterase in murine liver microsomes.; set-up: species or system Microsome
T1 sequence (Q91WG0 whole entry): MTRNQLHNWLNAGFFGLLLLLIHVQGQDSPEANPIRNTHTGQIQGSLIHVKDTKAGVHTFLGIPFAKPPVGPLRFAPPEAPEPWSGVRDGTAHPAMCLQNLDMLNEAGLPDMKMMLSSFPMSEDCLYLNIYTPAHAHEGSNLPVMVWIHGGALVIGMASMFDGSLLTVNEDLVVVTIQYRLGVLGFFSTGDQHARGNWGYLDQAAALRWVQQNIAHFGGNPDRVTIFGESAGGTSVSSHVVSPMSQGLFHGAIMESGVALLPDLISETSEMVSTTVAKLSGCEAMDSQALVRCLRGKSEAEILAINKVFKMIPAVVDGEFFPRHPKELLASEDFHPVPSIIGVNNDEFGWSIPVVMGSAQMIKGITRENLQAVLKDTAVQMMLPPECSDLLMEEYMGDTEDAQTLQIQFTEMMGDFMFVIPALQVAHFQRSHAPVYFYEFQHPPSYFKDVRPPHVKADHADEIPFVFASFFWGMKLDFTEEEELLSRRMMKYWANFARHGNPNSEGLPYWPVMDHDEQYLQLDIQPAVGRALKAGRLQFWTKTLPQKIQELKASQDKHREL
Method in brief: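 Liver microsomes from male Swiss-Webster mice (differential centrifugation, 100000g pellets), solubilized in 1% n-octyl-β-D-glucopyranoside, then dialyzed 48 h at 4 °C to remove it; 0.88 μg protein per well. Assay in 0.1 M sodium phosphate pH 7.4 at 30 °C: 5 min inhibitor preincubation (ethanol ≤1%), 0.5 mM p-nitrophenyl acetate, 405 nm.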

Liver carboxylesterase = molecular target: T2, Liver carboxylesterase (Sus scrofa, UniProt Q29550); assay: In vitro inhibition of porcine carboxylesterase.
T2 sequence (Q29550 whole entry): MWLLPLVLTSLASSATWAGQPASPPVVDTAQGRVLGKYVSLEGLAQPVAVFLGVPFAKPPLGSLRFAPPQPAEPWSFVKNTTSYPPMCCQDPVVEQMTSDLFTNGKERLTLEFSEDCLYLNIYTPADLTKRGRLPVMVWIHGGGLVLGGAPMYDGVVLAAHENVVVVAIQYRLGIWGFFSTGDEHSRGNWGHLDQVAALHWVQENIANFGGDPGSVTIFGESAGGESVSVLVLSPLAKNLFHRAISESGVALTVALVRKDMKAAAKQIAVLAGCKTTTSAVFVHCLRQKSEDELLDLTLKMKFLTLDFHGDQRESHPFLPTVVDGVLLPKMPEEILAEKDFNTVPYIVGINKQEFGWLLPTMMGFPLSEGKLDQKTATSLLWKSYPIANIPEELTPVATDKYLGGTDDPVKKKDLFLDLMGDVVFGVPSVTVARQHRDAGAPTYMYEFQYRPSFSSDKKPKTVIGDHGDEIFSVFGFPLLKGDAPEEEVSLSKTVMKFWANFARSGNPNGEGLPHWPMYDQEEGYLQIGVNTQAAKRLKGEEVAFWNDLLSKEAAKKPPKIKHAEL

Cocaine esterase = molecular target: T3, Cocaine esterase (Homo sapiens, UniProt O00748); assay: In vitro inhibition of carboxylesterase in human liver microsomes.; set-up: species or system Microsome
T3 sequence (O00748 whole entry): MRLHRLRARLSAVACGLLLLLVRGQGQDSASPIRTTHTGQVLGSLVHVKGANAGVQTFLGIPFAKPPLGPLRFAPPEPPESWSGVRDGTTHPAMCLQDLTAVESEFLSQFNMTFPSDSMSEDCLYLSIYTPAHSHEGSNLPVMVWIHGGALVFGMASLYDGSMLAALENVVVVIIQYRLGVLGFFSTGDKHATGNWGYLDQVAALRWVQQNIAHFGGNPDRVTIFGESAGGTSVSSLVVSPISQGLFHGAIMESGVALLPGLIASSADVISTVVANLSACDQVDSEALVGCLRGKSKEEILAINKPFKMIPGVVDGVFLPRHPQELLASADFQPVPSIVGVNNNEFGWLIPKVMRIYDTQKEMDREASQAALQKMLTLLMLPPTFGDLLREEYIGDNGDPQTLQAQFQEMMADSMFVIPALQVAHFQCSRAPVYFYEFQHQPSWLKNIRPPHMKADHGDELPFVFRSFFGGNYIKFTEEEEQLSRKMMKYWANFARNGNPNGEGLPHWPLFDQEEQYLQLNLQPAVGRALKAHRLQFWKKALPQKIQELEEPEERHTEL

Row | Compound | IC50 (Acylcarnitine hydrolase) | IC50 (Liver carboxylesterase) | -Log IC50 (Cocaine esterase)
1 | CCCCCC[Se]CC(C)=O | 302 µM | 155 µM | 
2 | CCCCCC[Se](=O)CC(C)=O (stereo not given) | 15.8 µM | 9.33 µM | 5.69
3 | CCCCCC[Se](=O)(=O)CC(C)=O | 112 µM |  | 
4 | CCCCCCS(=O)(=O)CC(C)=O | 479 µM | 110 µM | 
5 | CCCCCCSCC(C)=O | 955 µM | 977 µM | 
6 | CCCCCC[Se]CC(=O)C(F)(F)F | 0.575 µM | 0.38 µM | 
7 | CCCCCCCCC(=O)CF | 1780 µM | 851 µM | 3.85
8 | CCCCCC[Se](=O)(=O)CC(=O)C(F)(F)F | 0.0132 µM | 0.0105 µM | 
9 | CCCCCC[Se](=O)CC(=O)C(F)(F)F (stereo not given) | 0.000501 µM | 0.000457 µM | 
10 | CCCCCCCCC(C)=O [2-DECANONE] |  | 67600 µM | 

Further lines, results first:

Row | IC50 (Acylcarnitine hydrolase) | IC50 (Liver carboxylesterase) | -Log IC50 (Cocaine esterase) | Compound
11 | 14800 µM | 6460 µM |  | CCCCCC/C=C/C(=O)C(F)(F)F
12 | 44.7 µM | 24.5 µM | 5.3 | CCCCCCCCC(=O)C(F)F
13 | 38 µM | 21.4 µM | 5.36 | CCCCCCCCC(=O)C(F)(F)F
14 | 0.162 µM | 0.115 µM |  | CCCCCCCC(F)(F)C(=O)C(F)(F)F
15 | 0.0224 µM | 0.017 µM |  | CCCCCCNCC(=O)C(F)(F)F
16 | 427 µM | 257 µM |  | CCCCCCOCC(C)=O
17 | 0.447 µM | 0.17 µM | 6.51 | CCCCCC[S+]([O-])CC(=O)C(F)(F)F (stereo not given)
18 | 0.447 µM | 0.676 µM |  | CCCCCCS(=O)(=O)CC(=O)C(F)(F)F
19 | 2040 µM | 955 µM |  | CCCCCCC#CC(=O)C(F)(F)F
20 | 0.12 µM | 0.0437 µM |  | CCCCCCOCC(=O)C(F)(F)F
21 | 0.0126 µM | 0.00832 µM |  | CCCCCCSCC(=O)C(F)(F)F

Reference: ChEMBL document CHEMBL1135680, “Use of ab initio calculations to predict the biological potency of carboxylesterase inhibitors” (J Med Chem, 2002)
